The nature of series [1]: Induction of activation of human CD56+ CD3- NK cells co-cultured with human PBMC cells assessed as increase in CD69 expression at 1 uM incubated for 24 hrs by flow cytometry analysis (reference value: 2.7%). Format: functional, Natural killer cell.
Series [2] in a line: Cytotoxicity against human PBMC cells assessed as reduction in metabolic activity at 10 uM incubated for 18 hrs by MTS assay. Type of series: toxicity, cell-based. Put shortly: (§1)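 Cells (HEK-Blue NOD2, RAW-Blue or freshly isolated human PBMCs) seeded in duplicate and exposed to 10 μM compound or 0.1% DMSO vehicle for 18 h at 37 °C, 5% CO2. Metabolic activity then measured by CellTiter 96 AQueous One (MTS) assay.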

A short description of series [3]: Induction of activation of human CD56+ CD3- NK cells co-cultured with human PBMC cells assessed as increase in CD107a expression at 1 uM incubated for 24 hrs by flow cytometry analysis (reference value: 1.5%). Format: functional, Natural killer cell.
The nature of series [4]: Induction of mouse ovalbumin specific CD4+ T cell activation assessed as increase in CD25 expression at 1 uM preincubated for 18 hrs with mouse BDMC cells in presence of ovalbumin followed by washout and further coincubated with CD4+ T cells and measured after 72 hrs by flow cytometry analysis (reference value: 10.9%). Type of series: functional, CD4+ve Th. A digest of the protocol:
(§2)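 C57BL/6 BMDCs (GM-CSF 7 days, >90% CD11c+) pulsed 18 h with 1 μM compound, LPS 1 μg/mL or 0.1% DMSO plus OVA 50 μg/mL, washed. 1 × 10^4 BMDCs cocultured 72 h with 5 × 10^4 CFSE-labelled OT-II CD4+ or OT-I CD8+ T cells. Flow: live Thy1.2+ CD4+ or CD8+ cells scored as CD25+ CFSElow. Duplicates of two experiments.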
A general note: A flow cytometer gives signals particle by particle.

Series [5] can be described thus: Induction of activation of human CD56+ CD3- NK cells co-cultured with human PBMC cells assessed as increase in IFN-gamma expression at 1 uM incubated for 24 hrs by flow cytometry analysis (reference value: 0.04%). Type of series: functional, Natural killer cell.
Series [6] is described as follows: Cytotoxicity against mouse RAW-Blue cells assessed as reduction in metabolic activity at 10 uM incubated for 18 hrs by MTS assay. Format: toxicity, cell-based. Put shortly: as §1
For orientation: Formazan colour is commonly taken as a measure of viable cells.

Series [7] can be described thus: Cytotoxicity against HEK-Blue hNOD2 cells assessed as reduction in metabolic activity at 10 uM incubated for 18 hrs by MTS assay. Format: toxicity, cell-based. The following applies: human, hek-blue hnod2, 18 h. Put shortly:
as §1

Series [8] is described as follows: Induction of mouse ovalbumin specific CD8-positive T cell activation assessed as increase in CD25 expression at 1 uM preincubated for 18 hrs with mouse BDMC cells in presence of ovalbumin followed by washout and further coincubated […] and measured after 72 hrs by flow cytometry analysis (reference value: 12.6%). Format: functional. A digest of the protocol: as §2

In the next series the test system is PBMC. In words: Immunostimulatory activity in human PBMC cells assessed as increase in IL-8 production at 1 uM incubated for 18 hrs by flow cytometry analysis. Type of series: functional, cell-based. Put shortly: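 PBMCs at 1 × 10^6 cells/mL treated with compound (1 μM), LPS (1 μg/mL) or 0.1% DMSO vehicle; cell-free supernatants collected after 18 h at 37 °C, 5% CO2. Cytokines quantified by human inflammatory cytokine bead array on flow cytometry with recombinant standard curves. Four independent experiments, mean ± SEM.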

Series [9] has as its system CD8-positive T cell. Briefly: Induction of mouse ovalbumin specific CD8-positive T cell activation assessed as increase in IL-6 expression at 1 uM preincubated for 18 hrs with mouse BDMC cells in presence of ovalbumin followed by washout and further coincubated with CD4+ T cells and measured after 72 hrs. Format: functional, cell-based. A digest of the protocol:
(§3)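 Supernatants taken after the 72 h coculture of washed BMDCs (18 h pretreatment with 1 μM compound, LPS 1 μg/mL or vehicle, plus OVA 50 μg/mL) with OT-II CD4+ or OT-I CD8+ T cells. Cytokines measured by mouse Th1/Th2/Th17 cytometric bead array. Duplicates of two independent experiments, mean ± SEM.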

Series [10] has as its system CD8-positive T cell. Briefly: Induction of mouse ovalbumin specific CD8-positive T cell activation assessed as increase in IFN-gamma expression at 1 uM preincubated for 18 hrs with mouse BDMC cells in presence of ovalbumin followed by washout and further coincubated […] and measured after 72 hrs. Format: functional, cell-based. A digest of the protocol:
as §3

The next series concerns RAW-Blue. In words: Activation of NF-kappaB transcriptional activity in mouse RAW-Blue cells expressing NOD2 and TLR7 at 1 uM incubated for 18 hrs by quanti-blue/SEAP-based spectrophotometry analysis. Type of series: cell-based. The following applies: filed as activator. A digest of the protocol: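 RAW-Blue cells pretreated 1 h with NOD2 antagonist SG84 (5 μM), TLR7 antagonist M5049 (1 μM), both, or neither, then given compound or 0.1% DMSO vehicle; 18 h at 37 °C, 5% CO2 in growth medium without Normocin/Zeocin. Supernatant mixed with QUANTI-Blue for 2 h at 37 °C, SEAP read at 630 nm. Activity relative to vehicle; three independent experiments, mean ± SEM.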

A further series relates to MEC1. In words: Cytotoxicity against human MEC1 cells cocultured with human PBMC cells assessed as inhibition of cell proliferation at 1 uM incubated with PBMC cells for 18 hrs followed by co-incubation with MEC-1 cells for 4 hrs by SYTOX blue staining based flow cytometric analysis. Format: functional. Put shortly:
(§4)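 Human PBMCs (Ficoll-isolated, healthy donors) pretreated 18 h in duplicate with compound (1 nM–1 μM) or 0.1% DMSO. CFSE-labelled K562 or MEC1 target cells then added, effector:target 40:1, 4 h at 37 °C. Sytox blue staining, flow cytometry; CFSE+Sytox+ cells counted as dead. Expressed relative to vehicle; three independent experiments, mean ± SEM.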

Series [11] relates to CD4+ve Th. In words: Induction of mouse ovalbumin specific CD4+ T cell activation assessed as increase in IL-17A expression at 1 uM preincubated for 18 hrs with mouse BDMC cells in presence of ovalbumin followed by washout and further coincubated with CD4+ T cells and measured after 72 hrs. Format: functional, cell-based. A digest of the protocol:
as §3

For series [12], the system named is CD8-positive T cell. In words: Induction of mouse ovalbumin specific CD8-positive T cell activation assessed as increase in IL-17A expression at 1 uM preincubated for 18 hrs with mouse BDMC cells in presence of ovalbumin followed by washout and further coincubated with CD4+ T cells and measured after 72 hrs. Format: functional, cell-based. Put shortly: as §3

Series [13] relates to CD8-positive T cell. Briefly: Induction of mouse ovalbumin specific CD8-positive T cell activation assessed as increase in TNF expression at 1 uM preincubated for 18 hrs with mouse BDMC cells in presence of ovalbumin followed by washout and further coincubated with CD4+ T cells and measured after 72 hrs. Format: functional, cell-based. A digest of the protocol:
as §3

The subject of series [14] is CD4+ve Th. Briefly: Induction of mouse ovalbumin specific CD4+ T cell activation assessed as increase in IFN-gamma expression at 1 uM preincubated for 18 hrs with mouse BDMC cells in presence of ovalbumin followed by washout and further coincubated with CD4+ T cells and measured after 72 hrs. Type of series: functional, cell-based. A digest of the protocol: as §3

Series [15] concerns CD4+ve Th. Briefly: Induction of mouse ovalbumin specific CD4+ T cell activation assessed as increase in IL-6 expression at 1 uM preincubated for 18 hrs with mouse BDMC cells in presence of ovalbumin followed by washout and further coincubated with CD4+ T cells and measured after 72 hrs. Type of series: functional, cell-based. A digest of the protocol:
as §3

A further series relates to K562. In words: Cytotoxicity against human K562 cells cocultured with human PBMC cells assessed as inhibition of cell proliferation at 1 uM incubated with PBMC cells for 18 hrs followed by co-incubation with K562 cells for 4 hrs by SYTOX blue staining based flow cytometric analysis. Format: functional. Put shortly: as §4
Series [16] has as its system CD4+ve Th. In words: Induction of mouse ovalbumin specific CD4+ T cell activation assessed as increase in TNF expression at 1 uM preincubated for 18 hrs with mouse BDMC cells in presence of ovalbumin followed by washout and further coincubated with CD4+ T cells and measured after 72 hrs. Type of series: functional, cell-based. A digest of the protocol: as §3

Active and inactive are the calls of the source. The calls are words filed in the database; no cut-off is given here.

Consider `CCOC(=O)CC[C@@H](NC(=O)[C@@H](NC(=O)CNC(=O)/C=C/c1ccc(O)c(OC)c1)C(C)C)C(=O)OCC`, for which the Activity is 14% in series [1]; “Non-Toxic” in series [2]; 1.1% in [3]; 12.6% in series [4]; 1.4% in series [5]; “Non-Toxic” in series [6]. In addition, the figures for the Activity entry in [7] and in [8] were “Non-Toxic” and 13.1%, respectively. In addition, the result in the series on PBMC was Active.
For the molecule `CCCCOc1nc(N)c2nc(O)n(Cc3ccc(C(=O)O)cc3)c2n1`, the Activity is 3.3% in series [1]; “Non-Toxic” in [2]; 1.7% in series [3]; 25.8% in series [4]; 0.05% in series [5]; “Non-Toxic” in series [6]. Besides, the Activity result in series [7] was “Non-Toxic”; in series [8], 17.6%.
As for `CCCCOc1nc(N)c2nc(O)n(Cc3ccc(C(=O)NCCCCCC(=O)Oc4ccc(/C=C/C(=O)NCC(=O)N[C@H](C(=O)N[C@H](CCC(=O)OCC)C(=O)OCC)C(C)C)cc4OC)cc3)c2n1`, the Activity is given as 93% in [1]; “Non-Toxic” in series [2]; 8.6% in series [3]; 29.5% in series [4]; 21% in series [5]; “Non-Toxic” in series [6]. The Activity result in series [7] is reported as “Non-Toxic”; in [8], 44.7%. The result in the series on CD8-positive T cell [9], in the series on CD8-positive T cell [10], in the series with RAW-Blue, in the series on MEC1, in the series on CD4+ve Th [11] and with CD8-positive T cell [12] was Active. Moreover, the result with CD8-positive T cell [13], in the series on CD4+ve Th [14], in the series with CD4+ve Th [15], in the series on K562 and in the series with CD4+ve Th [16] was Active.

The values above are taken from ChEMBL document CHEMBL5096231, “Covalently Conjugated NOD2/TLR7 Agonists Are Potent and Versatile Immune Potentiators” (J Med Chem, 2022).
